pEC50, pKi: −log10 of the molar value.
Experiments:
Progesterone receptor = molecular target: T1, Progesterone receptor (Homo sapiens, UniProt P06401); experiment: Binding affinity to progesterone receptor (unknown origin) by fluorescence polarization assay
T1 sequence (P06401 whole entry): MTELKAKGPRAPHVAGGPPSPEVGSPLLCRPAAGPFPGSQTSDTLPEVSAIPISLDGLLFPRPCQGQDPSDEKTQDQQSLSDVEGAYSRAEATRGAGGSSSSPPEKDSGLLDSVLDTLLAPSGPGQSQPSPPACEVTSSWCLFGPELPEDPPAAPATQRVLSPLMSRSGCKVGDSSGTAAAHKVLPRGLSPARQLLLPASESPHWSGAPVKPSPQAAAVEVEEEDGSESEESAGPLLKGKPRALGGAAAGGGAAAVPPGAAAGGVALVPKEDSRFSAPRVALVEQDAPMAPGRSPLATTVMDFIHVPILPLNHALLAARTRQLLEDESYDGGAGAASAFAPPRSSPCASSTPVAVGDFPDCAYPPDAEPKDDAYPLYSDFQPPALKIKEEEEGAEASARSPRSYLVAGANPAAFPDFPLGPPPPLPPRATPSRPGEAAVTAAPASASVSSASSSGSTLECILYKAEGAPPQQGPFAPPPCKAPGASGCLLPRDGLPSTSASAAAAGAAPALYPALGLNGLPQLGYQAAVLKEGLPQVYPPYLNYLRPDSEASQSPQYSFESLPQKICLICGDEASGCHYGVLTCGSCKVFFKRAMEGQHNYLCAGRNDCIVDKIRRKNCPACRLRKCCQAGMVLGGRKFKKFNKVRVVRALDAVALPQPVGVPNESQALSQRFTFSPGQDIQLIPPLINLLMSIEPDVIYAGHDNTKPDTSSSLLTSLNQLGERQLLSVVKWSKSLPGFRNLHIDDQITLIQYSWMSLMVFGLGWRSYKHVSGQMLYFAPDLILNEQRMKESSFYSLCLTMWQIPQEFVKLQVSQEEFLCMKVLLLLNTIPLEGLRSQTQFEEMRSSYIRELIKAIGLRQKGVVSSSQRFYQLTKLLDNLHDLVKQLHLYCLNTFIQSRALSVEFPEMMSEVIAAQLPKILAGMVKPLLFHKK
Summary of the method: (§1)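 Fluorescence polarization competition between test compound and a fluorescently labeled ligand for full-length receptor or its ligand binding domain. IC50 from a four-parameter logistic fit of the polarization signal, converted to Ki with Cheng–Prusoff […]. Means of duplicate experiments.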

[1] = molecular target: T2, Glucocorticoid receptor (Homo sapiens) (UniProt P04150); experiment: Agonist activity at glucocorticoid receptor in human A549 cells assessed as inhibition of PMA-induced AP-1 activation by luciferase reporter gene assay relative to dexamethasone; type: cell-based
T2 sequence (whole entry): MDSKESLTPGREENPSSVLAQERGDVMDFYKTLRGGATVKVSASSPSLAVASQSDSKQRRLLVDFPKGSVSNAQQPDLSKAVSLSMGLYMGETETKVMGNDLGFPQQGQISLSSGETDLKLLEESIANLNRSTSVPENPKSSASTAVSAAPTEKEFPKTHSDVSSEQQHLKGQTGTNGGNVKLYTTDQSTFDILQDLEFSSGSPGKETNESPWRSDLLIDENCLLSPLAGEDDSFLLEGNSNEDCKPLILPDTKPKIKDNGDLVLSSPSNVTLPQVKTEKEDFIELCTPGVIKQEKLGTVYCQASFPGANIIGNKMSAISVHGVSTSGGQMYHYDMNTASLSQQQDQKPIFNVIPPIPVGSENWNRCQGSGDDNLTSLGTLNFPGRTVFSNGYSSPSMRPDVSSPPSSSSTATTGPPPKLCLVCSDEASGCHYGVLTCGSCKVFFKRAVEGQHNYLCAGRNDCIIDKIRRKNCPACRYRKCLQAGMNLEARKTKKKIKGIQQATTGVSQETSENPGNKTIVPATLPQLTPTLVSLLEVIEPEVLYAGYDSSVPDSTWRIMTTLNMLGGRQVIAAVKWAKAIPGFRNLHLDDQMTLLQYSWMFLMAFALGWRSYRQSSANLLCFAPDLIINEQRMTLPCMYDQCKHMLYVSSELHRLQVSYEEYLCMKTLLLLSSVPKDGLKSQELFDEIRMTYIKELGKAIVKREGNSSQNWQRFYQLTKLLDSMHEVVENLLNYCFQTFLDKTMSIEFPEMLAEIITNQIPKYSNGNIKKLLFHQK
Summary of the method: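 A549 lung epithelial cells stably carrying a luciferase reporter with 5 copies of the AP-1 response element; AP-1 induced with PMA (15 ng/ml). Compound inhibition of induction read as decreased luciferase. […] Means of two or more experiments in triplicate.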

Homo sapiens [2] = organism: Homo sapiens; experiment: Selectivity ratio of Ki for progesterone receptor (unknown origin) to Ki for glucocorticoid receptor (unknown origin)
Androgen receptor = molecular target: T3, Androgen receptor (Homo sapiens, UniProt P10275); experiment: Binding affinity to androgen receptor (unknown origin) by fluorescence polarization assay; summary of the method: as §1
T3 sequence (P10275 whole entry): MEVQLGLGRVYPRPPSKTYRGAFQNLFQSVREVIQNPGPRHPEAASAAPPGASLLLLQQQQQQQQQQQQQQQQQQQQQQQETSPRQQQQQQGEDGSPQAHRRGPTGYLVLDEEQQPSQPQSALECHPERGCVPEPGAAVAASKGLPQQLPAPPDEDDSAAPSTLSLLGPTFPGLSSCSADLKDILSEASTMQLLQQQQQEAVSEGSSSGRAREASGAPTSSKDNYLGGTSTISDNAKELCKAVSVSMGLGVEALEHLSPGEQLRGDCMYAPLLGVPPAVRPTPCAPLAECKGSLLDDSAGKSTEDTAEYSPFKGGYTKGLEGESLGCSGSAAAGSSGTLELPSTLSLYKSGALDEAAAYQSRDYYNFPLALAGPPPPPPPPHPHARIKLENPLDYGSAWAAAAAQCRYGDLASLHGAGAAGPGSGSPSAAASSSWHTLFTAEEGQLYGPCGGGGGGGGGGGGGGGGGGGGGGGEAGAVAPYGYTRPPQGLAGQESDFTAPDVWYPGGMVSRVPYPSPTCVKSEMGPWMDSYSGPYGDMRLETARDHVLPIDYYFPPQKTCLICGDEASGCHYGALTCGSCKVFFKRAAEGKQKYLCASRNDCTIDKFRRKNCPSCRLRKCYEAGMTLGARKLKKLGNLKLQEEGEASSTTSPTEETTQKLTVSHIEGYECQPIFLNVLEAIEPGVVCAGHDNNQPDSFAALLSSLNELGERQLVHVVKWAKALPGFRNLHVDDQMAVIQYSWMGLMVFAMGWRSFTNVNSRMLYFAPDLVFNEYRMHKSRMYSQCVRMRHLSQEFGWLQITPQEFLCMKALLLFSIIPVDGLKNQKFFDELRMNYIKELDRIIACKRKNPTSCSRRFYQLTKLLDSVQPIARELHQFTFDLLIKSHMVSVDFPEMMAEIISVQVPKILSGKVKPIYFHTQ

Homo sapiens [3] = organism: Homo sapiens; experiment: Selectivity ratio of Ki for androgen receptor (unknown origin) to Ki for glucocorticoid receptor (unknown origin)
Glucocorticoid receptor = molecular target: T4, Glucocorticoid receptor (Homo sapiens, UniProt P04150); experiment: Agonist activity at glucocorticoid receptor in human A549 cells assessed as inhibition of PMA-induced AP-1 activation by luciferase reporter gene assay; type: cell-based
T4 sequence (P04150 whole entry): T2 sequence (whole entry)

pKi (Progesterone receptor) | Efficacy [1] [%] | Ratio Ki (Homo sapiens [2]) | pKi (Androgen receptor) | Ratio Ki (Homo sapiens [3]) | pEC50 (Glucocorticoid receptor) | Compound
6.96 | 60 | 10 | 5.60 | > 1000 | 7.74 | CCCC(c1ccc2c(cnn2-c2ccc(F)cc2)c1)C(C)(C)C(=O)Nc1nncs1 (racemic)
6.67 | – | – | 6.61 | – | – | CC(C(=O)Nc1nncs1)[C@@H](c1ccccc1)c1ccc2c(cnn2-c2ccc(F)cc2)c1 (single isomer, unassigned; diastereomer 2)
7.66 | – | – | < 5.38 | – | – | CC(C(=O)Nc1nncs1)[C@@H](c1ccccc1)c1ccc2c(cnn2-c2ccc(F)cc2)c1 (single isomer, unassigned; diastereomer 3)

Reference: ChEMBL document CHEMBL2424628, “Discovery of potent and selective nonsteroidal indazolyl amide glucocorticoid receptor agonists” (Bioorg Med Chem Lett, 2013)
